Non-standard residues stand in square brackets, D forms with d. Residues, ends and D or L forms follow the SMILES beside them. No end group written: not given here. *: point of attachment. Benzoyl(2-OMe,5-SO2F) = COc1ccc(S(=O)(=O)F)cc1C(=O)*; Biotin = O=C1N[C@H]2[C@H](CS[C@H]2CCCCC(=O)*)N1; X1 = Cc1ccc(S(=O)(=O)F)cc1C(=O)*; hSer = N[C@@H](CCO)C(=O)O; Nle = CCCC[C@H](N)C(=O)O; Abu = CC[C@H](N)C(=O)O; Dap = NC[C@H](N)C(=O)O; Ahx = NCCCCCC(=O)O
Experiments:
hMcl-1 construct = test: In vitro denaturation thermal shift; format: binding, human; settings: hMcl-1 construct used for biochemical and crystallization studies (Figure S4)
hMcl-1 [1] = target: T1, hMcl-1 (Homo sapiens, UniProt Q07820); test: Mass spectrometry of covalent adduct; format: binding; settings: protein alone 18,763 Da (Figure S1)
T1 sequence (Q07820 172-323): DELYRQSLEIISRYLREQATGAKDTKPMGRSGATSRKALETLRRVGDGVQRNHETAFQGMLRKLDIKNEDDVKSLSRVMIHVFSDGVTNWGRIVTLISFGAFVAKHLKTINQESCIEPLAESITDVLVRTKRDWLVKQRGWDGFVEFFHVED

Mcl-1 in A549 cells = test: Mcl-1 protein levels in A549 cells by immunoblotting; format: cell-based, human; settings: 50 or 100 μM compound, 2 h, western blot relative to β-tubulin
Procedure, shortened: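 A549 cells grown in Ham's F-12 with GlutaMAX, 10% FBS, 1% PenStrep and 0.5 μg/mL puromycin. Cells were exposed to DMSO or test compound (50 or 100 μM) for 2 h, with or without 30 min pre-treatment with 1 μM carfilzomib. Lysates were run on SDS-PAGE, transferred to PVDF, blocked in 5% milk/TBS-T, probed overnight at 4 °C for Mcl-1 and β-tubulin, then HRP secondary and ECL detection.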

[2] = system: Mcl-1 in A549 cell lysates; test: Covalent adduct in spiked A549 cell lysates by immunoblotting; format: binding, human; settings: A549 cell lysates spiked with 100 μM compound for 1 h at 37 °C, western blot
Procedure, shortened: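 A549 cells grown in Ham's F-12 with GlutaMAX, 10% FBS, PenStrep and 0.5 μg/mL puromycin. Harvested cells were lysed for 20 min on ice in Tris pH 7.4 buffer with Triton X-100, deoxycholate, SDS, IGEPAL, EDTA, protease and phosphatase inhibitors. Cleared, protein-quantified supernatant was incubated with DMSO or 100 μM test compound for 1 h at 37 °C. Then SDS-PAGE, PVDF transfer, milk block, anti-Mcl-1 and β-tubulin overnight at 4 °C, HRP secondary, ECL.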

hMcl-1 [3] = target: T1, hMcl-1; test: DELFIA displacement assay, hMcl-1; format: binding
Solubility = format: physicochemical; settings: qualitative, relative to peptides 10 and 11
hBfl-1 = target: T2, hBfl-1 (Homo sapiens, UniProt Q16548); test: DELFIA displacement assay, hBfl-1; format: binding
T2 sequence (Q16548 1-149): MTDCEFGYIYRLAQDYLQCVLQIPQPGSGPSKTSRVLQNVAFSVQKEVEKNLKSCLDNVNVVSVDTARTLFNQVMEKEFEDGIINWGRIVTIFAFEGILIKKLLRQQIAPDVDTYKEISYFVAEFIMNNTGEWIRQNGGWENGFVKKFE

[4] = target: T3, hMcl-1 (residues 172–323) with N-terminal His tag (human, UniProt Q07820 172-323); test: DELFIA displacement assay
T3 sequence (Q07820 172-323): as the sequence (Q07820 172-323) above

[5] = target: T4, hBfl-1 (residues 1–149) with N-terminal His tag (human, UniProt Q16548 1-149); test: DELFIA displacement assay
T4 sequence (looked up): T2 sequence (Q16548 1-149)

[6] = target: T3, hMcl-1 (residues 172–323) with …; test: DELFIA displacement assay; remark: listed apart in the source

With CC[C@H](C)[C@H](NC(=O)[C@H](CCCNC(=N)N)NC(=O)[C@H](CCCNC(=N)N)NC(=O)[C@H](CC(C)C)NC(=O)[C@H](CCC(N)=O)NC(=O)[C@H](CCC(=O)O)NC(=O)[C@H](C)NC(=O)[C@@H](NC(=O)[C@H](CNC(=O)c1cc(S(=O)(=O)F)ccc1C)NC(C)=O)[C@@H](C)CC)C(=O)NCC(=O)N[C@@H](CC(=O)O)C(=O)N[C@@H](CCCNC(=N)N)C(=O)N[C@@H](Cc1ccccc1)C(N)=O [Compound 15] (Ac-[Dap](X1)IAEQLRRIGDRF-NH2) the denaturation thermal shift (hMcl-1 construct) was 23 °C and the “MW of hMcl-1 after incubation with compound” value (hMcl-1 [1]) was 20,544 Da.

With CC[C@H](C)[C@H](NC(=O)[C@H](CCCNC(=N)N)NC(=O)[C@H](CCCNC(=N)N)NC(=O)[C@H](CC(C)C)NC(=O)[C@H](CCC(N)=O)NC(=O)[C@H](CCC(=O)O)NC(=O)[C@H](C)NC(=O)[C@@H](NC(=O)[C@H](CNC(=O)c1cc(S(=O)(=O)F)ccc1OC)NC(C)=O)[C@@H](C)CC)C(=O)NCC(=O)N[C@@H](CC(=O)O)C(=O)N[C@@H](CCCNC(=N)N)C(=O)N[C@@H](Cc1ccccc1)C(N)=O [Compound 16] (Ac-[Dap](Benzoyl(2-OMe,5-SO2F))IAEQLRRIGDRF-NH2) the Mcl-1 protein levels (Mcl-1 in A549 cells) was “decrease in Mcl-1 protein levels” and the “covalent adduct with Mcl-1 by band shift in cell lysates” value [2] was “Covalent adduct was detected”.

Work on AIAQLLRRIGDAF-NH2 [Compound 8] yielded an IC50 (hMcl-1 [3]) of about 1.8 µM.

AIAQVLRRIGDAF-NH2 [Compound 7] showed an IC50 (hMcl-1 [3]) of about 1.8 µM.

With Ac-AIAEQLRRIGDRF-NH2 [Compound 12] the solubility (Solubility) was “increased solubility” and the IC50 (hBfl-1) was over 10 µM.

B1: biotinylated-BH3 peptide (biotin-AHA-EDIIRNIARHLAQVGDSMDR-NH2) (peptide)
peptide: {Biotin-Ahx}-EDIIRNIARHLAQVGDSMDR-NH2
SMILES: CC[C@H](C)[C@H](NC(=O)[C@H](CC(N)=O)NC(=O)[C@H](CCCNC(=N)N)NC(=O)[C@@H](NC(=O)[C@@H](NC(=O)[C@H](CC(=O)O)NC(=O)[C@H](CCC(=O)O)NC(=O)CCCCCNC(=O)CCCC[C@@H]1SC[C@@H]2NC(=O)N[C@@H]21)[C@@H](C)CC)[C@@H](C)CC)C(=O)N[C@@H](C)C(=O)N[C@@H](CCCNC(=N)N)C(=O)N[C@@H](Cc1c[nH]cn1)C(=O)N[C@@H](CC(C)C)C(=O)N[C@@H](C)C(=O)N[C@@H](CCC(N)=O)C(=O)N[C@H](C(=O)NCC(=O)N[C@@H](CC(=O)O)C(=O)N[C@@H](CO)C(=O)N[C@@H](CCSC)C(=O)N[C@@H](CC(=O)O)C(=O)N[C@@H](CCCNC(=N)N)C(N)=O)C(C)C
B1: binds [4]; binds [5].

Molecule H-AIAQALRRIGDAY-NH2 [peptide 2] has an IC50 [6] of over 3.6 µM.

For Ac-AIAEALRRIGDAF-NH2 [peptide 10], the IC50 [6] was 0.261 µM.

For H-AIAQALRRIGDAR-NH2 [peptide 3], the IC50 [6] was over 10 µM.

For Ac-AIAEQLRRIGDRF-NH2 [peptide 12], the IC50 [6] was 0.57 µM.

Molecule H-AIAEQLRRIGDAF-NH2 [peptide 11] has an IC50 [6] of 0.313 µM.

Work on H-AIAQALRRIGDAL-NH2 [peptide 4] yielded an IC50 [6] of 1.2 µM.

B2: peptide 6 (peptide)
chain: H-AIAQ[Abu]LRRIGDAF-NH2
SMILES: CC[C@H](NC(=O)[C@H](CCC(N)=O)NC(=O)[C@H](C)NC(=O)[C@@H](NC(=O)[C@H](C)N)[C@@H](C)CC)C(=O)N[C@@H](CC(C)C)C(=O)N[C@@H](CCCNC(=N)N)C(=O)N[C@@H](CCCNC(=N)N)C(=O)N[C@H](C(=O)NCC(=O)N[C@@H](CC(=O)O)C(=O)N[C@@H](C)C(=O)N[C@@H](Cc1ccccc1)C(N)=O)[C@@H](C)CC
B2 showed an IC50 [6] of about 1.3 µM.

B3: peptide 5 (peptide)
chain: H-AIAQALRRIGDA[Nle]-NH2
SMILES: CCCC[C@H](NC(=O)[C@H](C)NC(=O)[C@H](CC(=O)O)NC(=O)CNC(=O)[C@@H](NC(=O)[C@H](CCCNC(=N)N)NC(=O)[C@H](CCCNC(=N)N)NC(=O)[C@H](CC(C)C)NC(=O)[C@H](C)NC(=O)[C@H](CCC(N)=O)NC(=O)[C@H](C)NC(=O)[C@@H](NC(=O)[C@H](C)N)[C@@H](C)CC)[C@@H](C)CC)C(N)=O
B3 showed an IC50 [6] of about 1.6 µM.

B4: peptide 9 (peptide)
chain: H-AIAQ[hSer]LRRIGDAF-NH2
SMILES: CC[C@H](C)[C@H](NC(=O)[C@H](C)N)C(=O)N[C@@H](C)C(=O)N[C@@H](CCC(N)=O)C(=O)N[C@@H](CCO)C(=O)N[C@@H](CC(C)C)C(=O)N[C@@H](CCCNC(=N)N)C(=O)N[C@@H](CCCNC(=N)N)C(=O)N[C@H](C(=O)NCC(=O)N[C@@H](CC(=O)O)C(=O)N[C@@H](C)C(=O)N[C@@H](Cc1ccccc1)C(N)=O)[C@@H](C)CC
Molecule B4 has an IC50 [6] of about 3 µM.

Source: article PMC8550878 (Journal of medicinal chemistry, 2021)
